The full list was thinned out, with hits kept by preference.
PGC1a acetyl up: compounds raising PGC1a acetylation signal, primary screen, PGC1a modulator project, cell-based, U2OS, AlphaScreen, signal-increasing mode; overnight; activation, % at 15.6 µM; 350,000 compounds, 0.21% hits; AID 651723, 2012;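 active = every replicate reaching activation of at least 50%, whatever the mean replicate activation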;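 note: hits raise the AlphaScreen acetylation signal above neutral controls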
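detection = AlphaScreen lysate read | assay system = U2OS cells expressing flag-PGC1a plus GCN5 | input = 7000 cells/well | dosing = one concentration | times = compound overnight at 37 °C, each detection step 1 h RT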
Of the large screens only hits and unclear results are named; the others gave an inactive call.

CCN(C[C@@H]1N[C@@H](CO)[C@H]1c1ccc(-c2ccc(F)cc2)cc1)C(=O)CN(C)C	PGC1a acetyl up 59
CC1(C)CC2(CCO1)OC(=O)CC2C(=O)Nc1cccc2ccccc12 (stereo not given)	PGC1a acetyl up 72
Cc1c(Nc2cc(Cl)c3nonc3c2[N+](=O)[O-])c(=O)n(-c2ccccc2)n1C	none
Cn1c(CO)cnc1SCC(=O)c1ccc(Cl)cc1	none
Cc1ccccc1NCC(=O)N/N=C/C(Br)=C/c1ccccc1	PGC1a acetyl up 150
Cc1nnc(Nc2ccc3c(c2)OCO3)c2ccccc12	PGC1a acetyl up 84.1
CCOC(=O)C1=C(CS(=O)(=O)c2ccccc2)NC(=O)NC1c1ccc(O)c(OC)c1 (stereo not given)	none
CC(C)(C)c1ccc(OCCSc2nc3ccccc3n2CC(=O)O)cc1	none
CC1CC(=O)c2c(cc3c(-c4c(O)cc(O)c5c(O)c6c(cc45)OC(C)CC6=O)c(O)cc(O)c3c2O)O1 (stereo not given)	none
CCCN(CC)c1ncnc2[nH]ncc12	none
O=C1/C(=C\c2ccc(Cl)c(Cl)c2)CN(C(=O)CCN2CCOCC2)C/C1=C/c1ccc(Cl)c(Cl)c1	none
Cc1ccc(CNn2cnnc2SCC(=O)NC(C)(C)C)cc1	none
Cn1nnnc1SC1CC(=O)N(c2ccccc2)C1=O (stereo not given)	none
COc1ccc(C#Cc2ccc([C@@H]3[C@H](CO)N4CCCCN(C(=O)Nc5ccc(F)cc5)C[C@@H]34)cc2)cc1	PGC1a acetyl up 70.5
O=C1C(c2ccccc2)C(c2ccccc2)NC(c2ccccc2)C1c1ccccc1 (stereo not given)	PGC1a acetyl up 55
NC(=O)C1CCN(C2=C(Cl)C(=O)c3ccccc3C2=O)CC1	PGC1a acetyl up 66
O=C(NCc1cccnc1)c1ccc(NC(=O)c2cccc([N+](=O)[O-])c2)cc1	PGC1a acetyl up 170.7
CC(=O)c1ccc(N2CCN(c3ccc(S(=O)(=O)NCCCN(C)C)cc3[N+](=O)[O-])CC2)cc1	PGC1a acetyl up 95.2
O=C(CSc1nnc(-c2ccccc2)n1-c1ccc(Cl)cc1)N/N=C/c1ccccc1C(=O)O	none
O=C(N=Nc1c(O)[nH]c2ccccc12)c1cc(-c2cccs2)[nH]n1	none
O=C(NC(=S)Nc1ccc(CN2CCCCC2)cc1)c1cc2ccccc2o1	none
CC(CCC(=O)O)C1CCC2C3CCC4CC(O)CCC4(C)C3CC(O)C12C (stereo not given)	none
CC1=Nc2ccccc2N=C(NC(=O)CN2CCN(c3ccccc3)CC2)C1c1ccccc1 (stereo not given)	none
O=C(C[C@@H]1CC[C@@H]2[C@H](COC[C@@H](O)CN2S(=O)(=O)c2ccc(Cl)cc2)O1)N[C@@H]1CCN(Cc2ccccc2)C1	none
COc1cccc(C2c3[nH]c4ccccc4c3CCN2Cc2cnc(C)s2)c1OC (stereo not given)	PGC1a acetyl up 70
CC(=O)Nc1cccc(OCC(=O)Nc2ccccc2)c1	PGC1a acetyl up 51.3
COc1ccccc1C(=O)N1C(CC(=O)Nc2cc(Cl)ccc2C)C(=O)NC2CCCCC21 (stereo not given)	none
Oc1ccc2ccccc2c1CN1CCCCC1	PGC1a acetyl up 104
CN(C)c1ncnc2c1ncn2C1OC(CO)C(O)C1O (stereo not given)	none
COc1ccc(CCn2c(-c3ccc(OC)cc3)nc3c(c(=O)c4ccccc4n3C)c2=O)cc1	PGC1a acetyl up 109.0
COc1ccc(-c2noc(CCC(=O)N3CCN(c4cccc(C)c4C)CC3)n2)cc1	none
CC(C)C#Cc1ccc([C@@H]2[C@H](CO)N3C(=O)CN(C(=O)NC4CCCC4)C[C@@H]23)cc1	none
CC(=O)Nc1ccc(NC(=O)CN(c2cccc([N+](=O)[O-])c2)S(C)(=O)=O)cc1	PGC1a acetyl up 455
CC(Nc1ccccc1)c1cc(Cl)ccc1O (stereo not given)	none
Cc1ccc(Cn2ccc(NC(=O)c3nn(C)cc3[N+](=O)[O-])n2)cc1	PGC1a acetyl up 144.8
Cc1c(Cl)cccc1N=Cc1ccc([N+](=O)[O-])s1	PGC1a acetyl up 102
CCSc1nnc(NC(=O)CSC2=NCCS2)s1	none
Cc1ccc(OC[C@H](O)[C@H](C)NC(C)C)c2c1CCC2	none
Cc1nc2[nH]c(=O)c3c(n2n1)NC1=C(C(=O)CC(C)(C)C1)C3c1ccccc1 (stereo not given)	none
O=C(CSc1nc2cc(Cl)ccc2s1)NCC1CCCO1 (stereo not given)	none
Cc1ccc(NC(=S)/N=C(\N)Nc2nc(C)c3cc(C)c(C)cc3n2)cc1C	PGC1a acetyl up 66
Cc1ccc(C)c(S(=O)(=O)N(C(=O)c2ccncc2)c2ccc(OC(=O)c3ccncc3)cc2)c1	none
CCn1c(SCC(=O)Nc2ccc(OC)c(OC)c2)nnc1-c1cccs1	none
CCc1ccc(C(=O)Nc2cccnc2Oc2ccc(Cl)cc2)cc1	none
Cc1cnc(NC(=O)c2nn(C)cc2[N+](=O)[O-])s1	PGC1a acetyl up 130.8
OC[C@@H]1[C@H](c2ccc(C#CC3CCCC3)cc2)[C@H]2CN(CCC(F)(F)F)CCCCN12	none
Cc1cccc(NC(=O)CCC(=O)N/N=C/c2ccc(O)cc2O)c1	PGC1a acetyl up 51.2
Cc1ccc(S(=O)(=O)OCCC2=CC(=O)CCN2Cc2ccccc2)cc1	none
CCNc1nc(Oc2ccc(C#N)cc2)cc(C(F)(F)F)n1	none
Cc1noc(C)c1NC(=O)Nc1ccc2c(c1)C(=O)N([C@H](C)CO)C[C@@H](C)[C@@H](CN(C)S(=O)(=O)c1ccc(F)cc1)OCCCC[C@@H](C)O2	none
C[C@H]1CN([C@@H](C)CO)C(=O)c2cccc(NC(=O)C3CCCCC3)c2O[C@H]1CN(C)Cc1ccc(C(=O)Nc2ccccc2N)cc1	PGC1a acetyl up 173
Cc1ccc(OCC(=O)N/N=C/c2ccc([N+](=O)[O-])o2)cc1	PGC1a acetyl up 84
Cc1noc(C)c1S(=O)(=O)Nc1ccc2c(c1)C(=O)N([C@@H](C)CO)C[C@@H](C)[C@@H](CN(C)CC1CCCCC1)OCCCC[C@@H](C)O2	none
C[C@H](CO)N1C[C@H](C)[C@@H](CN(C)CC2CCCCC2)Oc2c(NC(=O)c3nc4ccccc4s3)cccc2C1=O	none
Cc1cc(=O)n2[nH]c(=O)c(N=Nc3ccccc3)c2[nH]1	none
O=C(NCc1cccnc1)/C(=C/c1ccc(-c2ccc(Cl)cc2)o1)S(=O)(=O)c1ccccc1	PGC1a acetyl up 359.7
C[C@H](CO)N1C[C@H](C)[C@@H](CN(C)C(=O)Nc2ccc(-c3cccs3)cc2)OCc2cnnn2CCCC1=O	none
COc1ccc(C)cc1NC(=O)C1CCCN(S(=O)(=O)c2cccs2)C1 (stereo not given)	none
CC(C)(C)NC(=O)Cn1nnc(-c2ccc(OCc3c(F)cccc3Cl)cc2)n1	PGC1a acetyl up 66
COc1ccc(/C=N/NC(=O)Cn2cnc3ccccc3c2=O)cc1OC	none
C/C(=N/NC(=O)CNC(=O)c1cccnc1)c1ccc([N+](=O)[O-])cc1	none
N#Cc1ccc(-c2ccc([C@@H]3[C@@H]4CN(S(=O)(=O)c5ccc(-c6ccccc6)cc5)C[C@H]3N4)cc2)cc1	none
COC(=O)c1cc(CN2C(=O)c3ccccc3C2=O)c(O)c([N+](=O)[O-])c1	none
CC(=O)c1coc2c1cc(O)c1ccccc12	PGC1a acetyl up 63
OCCNc1nc(N2CCCCC2)nc2ccccc12	none
CCOC(=O)C1=C(Nc2ccccc2)OCC1=O	none
O=C(OCn1ncc(Br)c(Br)c1=O)c1ccc(F)cc1	none
CCn1c(SCC(N)=O)nnc1C(C)C	none
Nn1cnnc1N/N=C/c1ccc(Cl)c([N+](=O)[O-])c1	none
O=C(Cc1cccs1)N/N=C/C(Br)=C/c1ccccc1	PGC1a acetyl up 81

High-throughput results from PubChem BioAssay.
